PHOSPHO1 inh: blocks human PHOSPHO1 phosphatase activity; AID 1565; Q8TCT1; inhibition, % at 13.3 µM; recombinant PHOSPHO1, absorbance phosphatase assay; hit rate 1.1% among 290,000; in the data active means inhibition above about 60%
Target sequence (Q8TCT1 whole entry, looked up): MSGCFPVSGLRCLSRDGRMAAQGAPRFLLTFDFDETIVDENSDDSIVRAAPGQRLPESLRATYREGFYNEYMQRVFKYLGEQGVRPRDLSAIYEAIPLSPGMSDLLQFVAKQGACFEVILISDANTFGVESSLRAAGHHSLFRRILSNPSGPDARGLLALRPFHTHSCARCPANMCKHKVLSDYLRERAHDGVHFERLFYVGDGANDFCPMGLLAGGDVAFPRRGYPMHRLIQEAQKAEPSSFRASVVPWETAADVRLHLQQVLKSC
MrgX1 antag: blocks BAM8-22 activation of human MrgX1 receptor; Q96LB2; MRGX1-HEK293 calcium flux, Fluo-4, BAM8-22 antagonism; hits give low values; AID 588676; B-score at 10 µM; hit rate 1.3% among 310,000;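 active means calcium-response B-score plate-corrected more than 3 library SD below zero, starting fluorescence within 5 deviations, no agonist response on first addition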;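 further: peak minus trough fluorescence over baseline after final BAM8-22 challenge near maximal dose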
Target sequence (Q96LB2 whole entry, looked up): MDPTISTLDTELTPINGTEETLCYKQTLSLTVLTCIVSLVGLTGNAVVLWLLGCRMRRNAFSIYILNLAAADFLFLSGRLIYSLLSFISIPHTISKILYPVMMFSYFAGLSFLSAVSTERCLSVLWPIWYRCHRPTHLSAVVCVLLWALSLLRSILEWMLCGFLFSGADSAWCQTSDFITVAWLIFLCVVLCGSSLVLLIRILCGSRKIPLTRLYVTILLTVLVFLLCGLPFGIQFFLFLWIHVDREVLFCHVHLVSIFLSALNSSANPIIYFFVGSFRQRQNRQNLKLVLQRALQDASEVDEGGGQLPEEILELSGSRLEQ
MrgX1 agonist: agonists of human MrgX1 receptor | Q96LB2 | MrgX1-HEK293 cells, Fluo-4 calcium fluorescence, agonist mode; hits give high values | B-score at 10 µM | hit rate 0.44% among 310,000 | AID 588627;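 active means calcium response B-score plate-corrected fluorescence ratio at least 3 library SD, with starting fluorescence B-score inside 5 SD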
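Material – MrgX1-expressing HEK293 cells · Input – 15,000 cells seeded per well · Dosing – compound as first of three additions · Times – overnight seeding, then 1 h dark dye loading · Measured by – kinetic Fluo-4 NW fluorescence of intracellular calcium · Read-out – B-scored fluorescence response ratio · Benchmarks – positive and negative control wells on each plate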
MrgX1 allo act: human MrgX1 positive allosteric modulation, primary screen | Q96LB2 | MrgX1-HEK293, Fluo-4 calcium flux, FDSS; hits give high values | B-score at 10 µM | hit rate 0.63% among 310,000 | AID 588675;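 active means plate-corrected calcium response at least 3 library SD above typical, normal starting fluorescence, not activating the receptor alone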;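 further: compound read alongside a low EC10 to EC30 dose of BAM8-22 agonist; peak minus trough fluorescence over baseline measured at the second addition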
RGS4 pot: RGS4 potentiation or activation; hit rate 0.92% among 310,000; AID 463111; HEK293 M3R/inducible RGS4, carbachol calcium flux Fluo4; hits give low values; B-score at 10 µM;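 active means B-score of the integrated calcium signal more than 4 SD below the library mean, with starting fluorescence not abnormally high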;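 further: negative B-score means reduced calcium response which marks RGS4 activation or potentiation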
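Assay system: Inducible-RGS4 HEK293 cells carrying M3 receptor | Schedule: Compound preincubation 20 min at room temperature before agonist | Signal: Kinetic calcium fluorescence imaging with Fluo4-AM dye, 2 µM | Read-out basis: B score from integrated fluorescence ratio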
RGS4 inh: inhibitors of human RGS4; hit rate 0.45% among 310,000; B-score at 10 µM; HEK293 M3R/RGS4 inducible, Fluo-4 calcium flux; hits give high values; triggered by carbachol at its EC20; P49798;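 active means B-score, a plate-corrected calcium signal, over three deviations above library mean, with baseline fluorescence within five deviations of library mean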;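 further: RGS4 expression induced by doxycycline in cells with stable M3 receptor; B-score is computed from the integrated fluorescence ratio over baseline after carbachol; higher B-score means a larger calcium signal and so more RGS4 inhibition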
Starred values were filed as active, the others as inactive; ! = not active in a repeat. Compounds with a hit are over-represented: about 4.5% of the library has one in this group of screens.

CC1(C)CC(=O)C(Sc2nnc(-c3ccc(NS(C)(=O)=O)cc3)n2Cc2ccco2)C(=O)C1 was read as PHOSPHO1 inh 95.7*, MrgX1 antag inactive, MrgX1 agonist inactive and MrgX1 allo act inactive.
`CCOC(=O)N1CCC(=C2c3ccc(Cl)cc3CCc3cccnc32)CC1` gave PHOSPHO1 inh 74.5*!, MrgX1 antag inactive, MrgX1 agonist inactive, MrgX1 allo act inactive, RGS4 pot inactive and RGS4 inh inactive.
Screening CC(/C=C1\SC(=S)N(NS(=O)(=O)c2ccccc2)C1=O)=C\c1ccccc1 returned PHOSPHO1 inh 24.0, MrgX1 antag -8.8*, MrgX1 agonist inactive, MrgX1 allo act inactive, RGS4 pot inactive and RGS4 inh inactive.
Screening Cc1cc(NC(=O)c2c([N+](=O)[O-])c(C)nn2C)no1 returned PHOSPHO1 inh 46.0, MrgX1 antag -5.01*, MrgX1 agonist inactive, MrgX1 allo act inactive, RGS4 pot inactive and RGS4 inh inactive.
Screening NC(N)=N/N=C/c1ccc2cccc(OCc3ccccc3)c2n1 returned PHOSPHO1 inh 28.1, MrgX1 antag -5.3*, MrgX1 agonist inactive, MrgX1 allo act inactive, RGS4 pot inactive and RGS4 inh inactive.
Cc1cc(C)cc(-n2c(C)cc(/C=N\NC(=O)COc3cccc4cccnc34)c2C)c1 was read as PHOSPHO1 inh 3.4, MrgX1 antag inactive, MrgX1 agonist inactive, MrgX1 allo act inactive, RGS4 pot -8.68* and RGS4 inh inactive.
Screening O=C(Nc1ccncc1)c1ccc2c(c1)OCCO2 returned PHOSPHO1 inh -4.2, MrgX1 antag inactive, MrgX1 agonist inactive, MrgX1 allo act inactive, RGS4 pot inactive and RGS4 inh inactive.
`O=C(COc1ccc(Cl)cc1Cl)N/N=C/c1cccnc1` gave PHOSPHO1 inh 46.2, MrgX1 antag inactive, MrgX1 agonist inactive, MrgX1 allo act inactive, RGS4 pot inactive and RGS4 inh inactive.
Screening CCCn1c(C)nc2c(c1=O)c1nc3ccccc3nc1n2CCC1=CCCCC1 returned PHOSPHO1 inh 68.9*, MrgX1 antag inactive, MrgX1 agonist inactive, MrgX1 allo act inactive, RGS4 pot inactive and RGS4 inh inactive.
For NNC(=S)Nc1c(F)cc(F)cc1Br the results were PHOSPHO1 inh -99.7, MrgX1 antag inactive, MrgX1 agonist inactive, MrgX1 allo act inactive, RGS4 pot inactive and RGS4 inh inactive.
Screening Cc1ccc(S(=O)(=O)N2CCCCCC2)cc1C(=O)Nc1cccnc1 returned PHOSPHO1 inh 32.7, MrgX1 antag inactive, MrgX1 agonist inactive, MrgX1 allo act inactive, RGS4 pot inactive and RGS4 inh inactive.
Screening CCN(Cc1ccccc1)C(=O)c1cc(-c2ccc(OC)c(OC)c2)nc2ccccc12 returned PHOSPHO1 inh 40.3, MrgX1 antag inactive, MrgX1 agonist inactive, MrgX1 allo act inactive, RGS4 pot -9.15* and RGS4 inh inactive.
For Cc1ccc2nc3c(cc2c1)CN(Cc1ccco1)C(=NCC1CCCO1)S3 (stereo not drawn) the results were PHOSPHO1 inh 31.2, MrgX1 antag inactive, MrgX1 agonist inactive, MrgX1 allo act inactive, RGS4 pot inactive and RGS4 inh inactive.
Cc1ccc(NC(=S)N(CCN2CCCCC2)Cc2ccco2)cc1Cl was read as PHOSPHO1 inh 16.3, MrgX1 antag inactive, MrgX1 agonist inactive, MrgX1 allo act inactive, RGS4 pot inactive and RGS4 inh inactive.
`CCOC(=O)c1c(-c2cccc([N+](=O)[O-])c2)csc1NC(=O)C1CCCCC1` gave PHOSPHO1 inh -7.1, MrgX1 antag inactive, MrgX1 agonist inactive, MrgX1 allo act inactive, RGS4 pot -9.19* and RGS4 inh inactive.
COc1ccc(C(=O)Nc2c(Cl)cc(Cl)cc2C(=O)N2CCOCC2)cc1 was read as PHOSPHO1 inh 27.4, MrgX1 antag inactive, MrgX1 agonist inactive, MrgX1 allo act inactive, RGS4 pot inactive and RGS4 inh inactive.
`Nc1ccc(C(=O)N/N=C\c2ccc(OC(=O)c3ccccc3Cl)cc2)cc1` gave PHOSPHO1 inh 29.1, MrgX1 antag inactive, MrgX1 agonist inactive, MrgX1 allo act inactive, RGS4 pot inactive and RGS4 inh inactive.
CCN(CC)C(=O)CSc1nnc(COc2cccc(C)c2)n1C was read as PHOSPHO1 inh -20.7, MrgX1 antag inactive, MrgX1 agonist inactive, MrgX1 allo act inactive, RGS4 pot inactive and RGS4 inh inactive.
For O=C(CN1CCCCCCC1)N/N=C/c1ccc(F)c(F)c1 the results were PHOSPHO1 inh -9.0, MrgX1 antag inactive, MrgX1 agonist inactive, MrgX1 allo act inactive, RGS4 pot inactive and RGS4 inh inactive.
C/C(=N\NC(=O)c1cccnc1)c1cc2ccccc2o1 was read as PHOSPHO1 inh 41.7, MrgX1 antag -7.57*, MrgX1 agonist inactive, MrgX1 allo act inactive, RGS4 pot inactive and RGS4 inh inactive.
C=CCN1C(=O)S/C(=C/c2ccc(Sc3nc4ccccc4[nH]3)o2)C1=O was read as PHOSPHO1 inh -4.0, MrgX1 antag -6.79*, MrgX1 agonist inactive, MrgX1 allo act inactive, RGS4 pot inactive and RGS4 inh inactive.
`Clc1c(-c2nnc3n2CCC3)sc2ccccc12` gave PHOSPHO1 inh -3.2, MrgX1 antag inactive, MrgX1 agonist inactive, MrgX1 allo act inactive, RGS4 pot inactive and RGS4 inh inactive.
Screening CCn1cc(C(=O)NCCCN2CCCC(C)C2)c(=O)c2cc(S(=O)(=O)N3CCc4ccccc4C3)ccc21 (stereo not drawn) returned PHOSPHO1 inh -2.0, MrgX1 antag inactive, MrgX1 agonist inactive, MrgX1 allo act inactive, RGS4 pot -7.2* and RGS4 inh inactive.
Screening CCO[C@@H]1OC(C(=O)N2CCN(Cc3ccc4c(c3)OCO4)CC2)=C[C@H](c2coc3ccccc3c2=O)[C@H]1CCCO returned PHOSPHO1 inh 31.7, MrgX1 antag -5.07*, MrgX1 agonist inactive, MrgX1 allo act inactive, RGS4 pot inactive and RGS4 inh inactive.
`COCC(=O)N(Cc1cc2ccc(C)cc2[nH]c1=O)c1ccc(C)cc1C` gave PHOSPHO1 inh -33.5, MrgX1 antag inactive, MrgX1 agonist inactive, MrgX1 allo act inactive, RGS4 pot inactive and RGS4 inh inactive.
Screening CCN1C(=S)SC(=O)C1=C1C=C(C)N(CCO)C(C)=C1 returned PHOSPHO1 inh 41.0, MrgX1 antag inactive, MrgX1 agonist 38.3*, MrgX1 allo act inactive, RGS4 pot inactive and RGS4 inh inactive.
`Cc1ccc(-n2nnnc2-c2cccc(C)c2)cc1` gave PHOSPHO1 inh 8.0, MrgX1 antag inactive, MrgX1 agonist inactive, MrgX1 allo act inactive, RGS4 pot inactive and RGS4 inh inactive.

High-throughput results as filed in PubChem BioAssay.
